Source: PMC9044198 (RSC Advances, 2021)
“Also recorded” adds a separate entry of the source. Read-outs that look alike come from different tables or passages of the source. Values belong to the compound of their own block, whether it stands above or below them.

What was measured:
[1] = target: α-glucosidase (Saccharomyces cerevisiae, EC 3.2.1.20) (Saccharomyces cerevisiae, UniProt P53341); assay: Assay of α-glucosidase inhibitory activity; format: biochemical; details: for inhibitory effect on α-glucosidase (in words): 1-deoxynojirimycin as control
Chain of α-glucosidase (Saccharomyces cerevisiae, EC 3.2.1.20) (P53341 whole entry): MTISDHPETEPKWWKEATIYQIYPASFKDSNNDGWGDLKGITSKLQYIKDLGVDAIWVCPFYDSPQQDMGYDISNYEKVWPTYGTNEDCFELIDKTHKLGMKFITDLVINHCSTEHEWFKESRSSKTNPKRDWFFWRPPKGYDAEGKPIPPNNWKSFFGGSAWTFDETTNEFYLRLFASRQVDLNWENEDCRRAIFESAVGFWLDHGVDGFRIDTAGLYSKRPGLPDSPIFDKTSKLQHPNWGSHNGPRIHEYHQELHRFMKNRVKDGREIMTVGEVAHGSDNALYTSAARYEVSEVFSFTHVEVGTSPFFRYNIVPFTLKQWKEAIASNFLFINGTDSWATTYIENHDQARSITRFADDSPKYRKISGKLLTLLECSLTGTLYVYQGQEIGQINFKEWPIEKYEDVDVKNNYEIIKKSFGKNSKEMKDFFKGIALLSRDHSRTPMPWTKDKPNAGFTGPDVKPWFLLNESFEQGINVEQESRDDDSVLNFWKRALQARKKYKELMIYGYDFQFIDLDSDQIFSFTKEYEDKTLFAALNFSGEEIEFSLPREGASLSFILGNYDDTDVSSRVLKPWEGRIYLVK

α-glucosidase [2] = target: T1, α-glucosidase (Saccharomyces cerevisiae, UniProt P53341); details: reported in the literature; cited from earlier work
T1 sequence (P53341 whole entry): as above

α-glucosidase [3] = target: T1, α-glucosidase; assay: Inhibitory kinetic analysis; format: biochemical
α-glucosidase [4] = target: T1, α-glucosidase; assay: Fluorescence quenching and UV-Vis absorption spectra of α-glucosidase; format: binding; details: Stern–Volmer analysis and UV-Vis absorption spectra at 298 K
Summary of the method: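 Tryptophan fluorescence was excited at 280 nm and emission recorded at 300–500 nm. Test compound (0–8.0 × 10−5 mol L−1) was added to α-glucosidase (1 U mL−1) and incubated 30 s at 298 K before reading. Data were fitted to the Stern–Volmer equation F0/F = 1 + Kqτ0[Q], with τ0 = 6.2 ns. The same method was run at 273, 298 and 310 K for thermodynamic parameters. UV-Vis spectra (200–600 nm) were taken of enzyme (1.0 × 10−5 mol L−1) with compound at 0–9.0 × 10−5 mol L−1.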

IC50 [1]: 5560 ± 240 nM
SMILES: O=c1cc(-c2ccccc2)oc2cc(OCCCCCCCCN3C[C@H](O)[C@@H](O)[C@H](O)[C@H]3CO)cc(O)c12 [compound 5, 5-Hydroxy-2-phenyl-7-((8-((2R,3R,4R,5S)-3,4,5-trihydroxy-2-(hydroxymeth-yl)-piperidin-1-yl)octyl)oxy)-4H-chromen-4-one]
inhibitory effect on α-glucosidase (in words) [1]: superior inhibition effects compared to 1-deoxynojirimycin

SMILES: OC[C@H]1NC[C@H](O)[C@@H](O)[C@@H]1O [1-Deoxynojirimycin]
reversibility of α-glucosidase inhibition (α-glucosidase [2]): reversibly inhibit

IC50 [1]: > 100000 nM
SMILES: O=c1cc(-c2ccccc2)oc2cc(OCCCCCN3C[C@H](O)[C@@H](O)[C@H](O)[C@H]3CO)cc(O)c12 [compound 4, 5-Hydroxy-2-phenyl-7-((5-((2R,3R,4R,5S)-3,4,5-trihydroxy-2-(hydroxymeth-yl)-piperidin-1-yl)pentyl)oxy)-4H-chromen-4-one]

Ki (α-glucosidase [3]): 210 nM
reversibility of α-glucosidase inhibition (α-glucosidase [3]; 0.0, 0.5, 1.0 μM of compound, varying enzyme concentration): reversible
IC50 [1]: 510 ± 20 nM
α-glucosidase inhibitory activity, fold higher than 1-deoxynojirimycin ([1]; ratio of IC50 values): up to 16 fold
fluorescence quenching mechanism (α-glucosidase [4]): static fluorescence quenching
SMILES: O=c1cc(-c2ccccc2)oc2cc(OCCCCCCCCCCCN3C[C@H](O)[C@@H](O)[C@H](O)[C@H]3CO)cc(O)c12 [compound 6, 5-Hydroxy-2-phenyl-7-((11-((2R,3R,4R,5S)-3,4,5-trihydroxy-2-(hydroxymethyl)-piperidin-1-yl)undecyl)oxy)-4H-chromen-4-one]
inhibition type (α-glucosidase [3]; Lineweaver–Burk plot): mixed competitive; also recorded: mixed-type inhibitor; also recorded: mixed competition type
inhibitory effect on α-glucosidase (in words) [1]: superior inhibition effects compared to 1-deoxynojirimycin
